Screening results as filed in PubChem.
A selection: hits, their analogues and other compounds. The true share with any hit is near 2.9%.
CaV13 FRET inh: Disruptors of the CACNA1D IQ motif to Ca2+-dependent inactivation inhibitor domain association, primary screening, Förster resonance energy transfer in intact living …; HEK cells, CFP/YFP FRET ICDI-IQ, plate reader, 10 min; percent FRET-ratio fall versus neutral wells; inhibition, % at 12.3 µM; 340,000 tested, 0.098% active; AID 743397;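 active = mean replicate inhibition of at least 30% and at least 1% of replicates passing that level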;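 also: 0% = median of the neutral control wells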
ADAM10 inh: human ADAM10 inhibitors, primary screen, biochemical, QFRET, HTS | Disintegrin and metalloproteinase domain-containing protein 10 (Homo sapiens), O14672 | recombinant ADAM10, EDANS/DABCYL FRET peptide cleavage, 3 h | inhibition, % at 7 µM | 370,000 tested, 0.62% active | AID 720582, 2013;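 active = inhibition above a per-campaign cutoff equal to the mean of compounds falling between control-based bounds plus 3 SD, cut at about 20% in these data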;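 also: 0% = DMSO wells while the 100% control is not disclosed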
Arr AP2 block: inhibitors of beta-arrestin/AP2 binding, primary screen, biochemical, GPCR trafficking, flow cytometry; inhibition, % at 10 µM; 340,000 tested, 0.31% active; FITC-arrestin peptide / GST-AP2 beads; AP2 beta2 appendage carries R879A mutation;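 active = inhibition above a set limit, near 3 SD of compounds lacking own fluorescence, cut at about 54% in these data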;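 also: plate controls were DMSO wells for no effect and 5 µM unlabelled arrestin peptide for full effect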
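Assay system: GST-AP2 R879A bound to glutathione beads, E. coli-expressed; Medium: PBS with 0.05% Tween 20 and 0.1% BSA; Also added: fluorescein-tagged arrestin peptide at 50 nM final; Timing: 12 min plus 1 h, RT; Measured by: flow cytometry, FL1 (488/535 nm); Evaluation: percent drop in bead-associated FITC signal.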
ADAM17 inh: ADAM17 inhibitors, primary screen, biochemical, QFRET. recombinant ADAM17, EDANS/DABCYL FRET peptide cleavage. inhibition, % at 6.95 µM. 370,000 tested, 0.83% active. AID 720648, 2013;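 active = inhibition above the mean of compounds lying between control limits plus 3 SD, set per campaign, cut at about 8.5% in these data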;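 also: 0% = DMSO-only wells as the low control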
FAS TE block: FAS thioesterase domain inhibitors, primary screen, biochemical, fluorescence intensity, uHTS | 360,000 tested, 0.67% active | inhibition, % at 15 µM | Fatty acid synthase (Homo sapiens), P49327 | recombinant FAS-TE, OMFH fluorogenic substrate, fluorescence endpoint;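 active = compounds whose normalised, plate-corrected inhibition of enzyme fluorescence in the single-dose primary screen is 50% or more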;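 also: 0% = DMSO with enzyme and 100% = substrate without enzyme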
Target sequence (P49327 whole entry, looked up, the tested form may be a part): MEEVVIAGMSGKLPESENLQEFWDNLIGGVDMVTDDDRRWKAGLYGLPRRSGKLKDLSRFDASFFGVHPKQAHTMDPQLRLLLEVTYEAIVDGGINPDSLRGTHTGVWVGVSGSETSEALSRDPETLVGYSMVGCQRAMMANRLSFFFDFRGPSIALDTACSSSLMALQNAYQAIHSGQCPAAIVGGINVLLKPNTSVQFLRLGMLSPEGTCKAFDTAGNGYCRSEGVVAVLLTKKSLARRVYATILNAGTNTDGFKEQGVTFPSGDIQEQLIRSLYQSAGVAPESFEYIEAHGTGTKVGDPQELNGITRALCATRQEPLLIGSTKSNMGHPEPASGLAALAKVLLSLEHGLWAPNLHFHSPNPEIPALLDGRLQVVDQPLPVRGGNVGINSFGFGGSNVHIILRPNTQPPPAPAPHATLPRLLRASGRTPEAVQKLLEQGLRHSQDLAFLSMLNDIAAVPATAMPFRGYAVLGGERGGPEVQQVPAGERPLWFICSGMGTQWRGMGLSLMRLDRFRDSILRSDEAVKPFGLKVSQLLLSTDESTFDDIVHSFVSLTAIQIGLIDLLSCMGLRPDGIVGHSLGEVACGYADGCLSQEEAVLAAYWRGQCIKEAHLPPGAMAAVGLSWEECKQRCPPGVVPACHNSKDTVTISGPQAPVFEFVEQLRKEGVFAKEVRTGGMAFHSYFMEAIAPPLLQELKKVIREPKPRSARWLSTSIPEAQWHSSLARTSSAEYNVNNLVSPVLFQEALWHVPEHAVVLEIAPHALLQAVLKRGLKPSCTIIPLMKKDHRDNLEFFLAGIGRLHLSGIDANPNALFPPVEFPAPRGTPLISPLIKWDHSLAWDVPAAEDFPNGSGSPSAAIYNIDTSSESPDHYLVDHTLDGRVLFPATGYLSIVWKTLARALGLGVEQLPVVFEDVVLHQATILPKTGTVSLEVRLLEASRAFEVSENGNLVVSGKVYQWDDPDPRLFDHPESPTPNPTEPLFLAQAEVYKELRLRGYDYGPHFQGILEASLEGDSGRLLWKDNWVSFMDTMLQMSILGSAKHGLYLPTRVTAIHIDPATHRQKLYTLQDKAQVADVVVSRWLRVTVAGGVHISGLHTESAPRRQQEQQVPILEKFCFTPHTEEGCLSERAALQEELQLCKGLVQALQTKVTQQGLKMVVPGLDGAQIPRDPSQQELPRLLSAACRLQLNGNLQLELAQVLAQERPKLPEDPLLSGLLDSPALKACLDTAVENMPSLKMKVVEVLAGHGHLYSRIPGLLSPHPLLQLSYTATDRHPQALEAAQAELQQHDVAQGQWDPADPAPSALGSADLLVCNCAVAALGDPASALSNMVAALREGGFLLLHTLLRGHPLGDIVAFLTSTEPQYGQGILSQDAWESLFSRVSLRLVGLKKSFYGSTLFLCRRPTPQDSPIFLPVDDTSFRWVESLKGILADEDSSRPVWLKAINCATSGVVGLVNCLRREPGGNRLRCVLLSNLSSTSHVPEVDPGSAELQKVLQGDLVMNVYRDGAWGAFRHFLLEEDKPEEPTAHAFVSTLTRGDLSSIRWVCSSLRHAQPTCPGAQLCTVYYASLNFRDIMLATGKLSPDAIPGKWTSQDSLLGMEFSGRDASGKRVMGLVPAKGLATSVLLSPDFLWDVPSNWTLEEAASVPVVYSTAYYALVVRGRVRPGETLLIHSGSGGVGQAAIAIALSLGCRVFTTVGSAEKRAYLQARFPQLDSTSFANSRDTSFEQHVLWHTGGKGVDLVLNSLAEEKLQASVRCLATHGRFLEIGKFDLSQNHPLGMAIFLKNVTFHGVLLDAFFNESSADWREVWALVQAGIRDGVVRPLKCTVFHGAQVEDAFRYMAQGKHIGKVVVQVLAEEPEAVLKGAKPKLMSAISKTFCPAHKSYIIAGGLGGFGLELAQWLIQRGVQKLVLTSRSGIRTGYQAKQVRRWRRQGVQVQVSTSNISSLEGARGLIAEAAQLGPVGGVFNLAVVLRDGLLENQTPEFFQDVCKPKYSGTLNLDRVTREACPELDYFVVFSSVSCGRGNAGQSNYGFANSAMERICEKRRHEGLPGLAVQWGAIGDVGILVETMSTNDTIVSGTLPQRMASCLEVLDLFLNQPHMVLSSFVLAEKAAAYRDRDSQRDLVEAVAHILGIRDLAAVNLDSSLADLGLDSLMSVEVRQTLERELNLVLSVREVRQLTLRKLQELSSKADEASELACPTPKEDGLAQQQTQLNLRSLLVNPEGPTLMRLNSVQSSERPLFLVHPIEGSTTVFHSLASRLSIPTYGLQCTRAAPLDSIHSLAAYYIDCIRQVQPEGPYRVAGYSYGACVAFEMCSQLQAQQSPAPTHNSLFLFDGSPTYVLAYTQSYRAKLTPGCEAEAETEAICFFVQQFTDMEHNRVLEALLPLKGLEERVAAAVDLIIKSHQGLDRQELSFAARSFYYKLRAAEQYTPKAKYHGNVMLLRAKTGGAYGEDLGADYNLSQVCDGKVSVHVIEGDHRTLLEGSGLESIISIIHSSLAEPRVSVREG
NRP1-CendR mod: modulators of CendR peptide binding to NRP-1, primary screen, biochemical, fluorescence polarization, uHTS. FAM-RPARPAR peptide binding to NRP-1. inhibition, % at 25 µM. 360,000 tested, 0.85% active;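 active = inhibition or corrected inhibition above about 18%, plus a signal ratio from 0.5 to 1.5, limit read from the data, passing the limit was not always enough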
Starred values were filed as active, the others as inactive; i = inactive; nt = no result given; + = active, no number.

SMILES	CaV13 FRET inh	ADAM10 inh	Arr AP2 block	ADAM17 inh	FAS TE block	NRP1-CendR mod
C#CCOCCOCCOCCNc1nc(N2CCN(C(=O)[C@H](C(C)C)n3cc(CCO)nn3)CC2)nc(N2CCN(C(=O)[C@H](Cc3ccc(O)cc3)n3cc(CCO)nn3)CC2)n1	-5	7	-6	-6	-13	29*
CCN(Cc1ccccc1)S(=O)(=O)c1ccc(S(=O)(=O)N(Cc2ccccn2)Cc2ccco2)cc1	-4	-1	3	-4	-9	0
Cc1cc(C)n(CCC(=O)N/N=C/c2c(O)ccc3ccccc23)n1	-3	5	-1	5	6	34*
O=C(Cc1csc(NC(=O)Nc2ccc(Cl)cc2)n1)NCc1cccnc1	-7	0	-2	-4	0	34*
CN(C(=O)COC(=O)c1nc(-c2ccccc2)n(-c2ccccc2)n1)C1CCS(=O)(=O)C1 (stereo not given)	-4	7	5	-3	-5	40*
CCOC(Cn1ccc(=O)[nH]c1=O)OCC	-7	-6	-22	-10	-4	26*
COc1ccc(OC(=O)N(C)C[C@@H]2OCc3cn(nn3)CCCC(=O)N([C@@H](C)CO)C[C@H]2C)cc1	-9	-2	nt	1	-5	7
Cc1cc(C)n(CCc2nc(-c3cccs3)cs2)n1	-1	5	12	-1	3	31*
CC(C)(C)OC(=O)[C@H](CCCCN)NC(=O)c1nc[nH]c1C(=O)N[C@@H](CCCCN)C(=O)OC(C)(C)C	-6	0	-2	2	-14	21*
COC(=O)[C@]12C[C@H](CC(=O)NCc3ccc(OC)c(OC)c3)C(=O)N(CCc3ccc(OC)c(OC)c3)C1=C[C@H](COCc1ccccc1)O[C@@H]2C	nt	4	nt	-4	nt	nt
COc1ccc(CCNC(=O)C/C(C)=N/NC(=O)C2CCCCC2)cc1OC	-3	-2	11	-4	-5	10
c1ccc(-c2nc(C3CCCCC3)c3ccccc3n2)cc1	-12	-1	1	0	20	3
C/C(=N\NC(=O)C1CCCC1)c1ccc(C(C)C)cc1	nt	-2	-5	-2	7	27*
NC(=O)c1ccc(NC(=O)COC(=O)c2cc([N+](=O)[O-])ccc2N2CCOCC2)cc1	-7	-4	11	0	36	-17
Cc1cc(O)ccc1-c1ccc2nncn2c1	-6	-14	nt	0	-5	-9
COc1ccccc1N1CCN(C(CNC(=O)c2ccc3c(c2)OCO3)c2cccnc2)CC1 (stereo not given)	nt	-6	0	-1	-6	29*
COc1ccc(-c2csc(NCCc3nc4cc(C(=O)NCCCO)ccc4n3Cc3ccc(C)cc3)n2)cc1	-8	-5	4	-4	-5	27*
CCc1cccc(NC(=O)CCc2c(C)nn(-c3ccc(N4CCOCC4)nn3)c2C)c1	-5	-3	40	6	-5	32*
Cc1ccccc1Nc1nc(N)nc(COC(=O)CCS(=O)(=O)c2ccccc2)n1	-3	4	-3	-2	-4	0
Cc1cc(NC(=O)NC(=O)c2ccccc2NC(=O)CN)ccc1Oc1ncc(Br)cn1	-14	-7	12	-1	-10	-4
COc1ccccc1NC(=O)C1CC(C(C)C)OC1=O (stereo not given)	2	7	5	2	-5	5
Nc1cccc2c1C(=O)N(c1ccccc1)C2=O	+	-306	1	-81	0	-3
COC(=O)c1ccc(Cn2ccc3ccc(-c4ccc5ccn(Cc6ccc(C(=O)OC)cc6)c5c4)cc32)cc1	nt	-20	nt	-7	nt	nt
Cc1ccccc1S(=O)(=O)N1CCCc2nc(-c3ccc(Br)cc3)ccc21	-4	-1	nt	0	nt	nt
Cc1ccc(NC(=O)C(NC2CCCC2)c2ccccc2)cc1Cl (stereo not given)	-6	3	10	0	19	-9
SMILES	CaV13 FRET inh	ADAM10 inh	Arr AP2 block	ADAM17 inh	FAS TE block	NRP1-CendR mod
CSCCCNC(=S)N1CCN(c2ccc(C(C)=O)cc2)CC1	-5	-11	-14	0	0	24*
N/C(COc1ncn(-c2ccccc2)n1)=N\S(=O)(=O)c1ccc(Cl)cc1Cl	5	0	5	0	6	0
COC1=C(Br)C(=O)c2ncccc2C1=O	-7	-3	48	-1	11	36*
O=C(CCl)N1CCCC1c1ccc2c(c1)OCCO2 (stereo not given)	-8	-3	-6	-3	0	0
CCCNC(=O)c1ccc2c(=O)c(O)c(-c3ccc(F)cc3)[nH]c2c1	nt	nt	-12	nt	-7	0
COc1ccc(C2CC(=O)C(c3ccc4ccccc4c3)=CN2Cc2ccccc2)cc1 (stereo not given)	-4	-26	nt	-1	nt	nt
Cc1cccc(C(CC(=O)NCCc2ccccc2)c2ccccc2)c1O (stereo not given)	-2	8	4	2	12	21*
Nn1c(SCc2ccc([N+](=O)[O-])cc2)nnc1-c1cc(-c2ccccc2)n[nH]1	nt	-9	nt	-4	nt	nt
O=S1(=O)CCC(N(N=Cc2ccco2)c2ccccc2)C1 (stereo not given)	-13	6	nt	3	nt	nt
Nc1ccc2nc(CCCCCCc3nc4ccc(N)cc4[nH]3)[nH]c2c1	5	-2	7	-4	-6	-6
CCOC(=O)c1c(C)oc2c1c(C=NCCO)c(O)c1ccccc12	-2	-8	-7	0	1	35*
CC(=O)OC[C@@H]1CN(Cc2cccc(C(F)(F)F)c2)C[C@H](n2cnc3c(NCc4ccco4)ncnc32)O1	-10	-4	nt	5	11	40*
CC(C)CN1C(=O)C[C@@]2(C(=O)N(C)c3ccc(NC(=O)C(C)(C)C)cc32)C1c1ccccc1 (stereo not given in full)	nt	-3	nt	-4	nt	nt
CC(CCC(=O)NN)C1CCC2C3CCC4CC(O)CCC4(C)C3CCC12C (stereo not given)	-7	-6	-3	2	6	6
C=CCN(Cc1ccc2c(c1)OCO2)C(C#Cc1ccccc1)c1ccccc1C(F)(F)F (stereo not given)	nt	-8	nt	-5	nt	nt
C[C@@H]1CC=C[C@H]2[C@H]1C(=O)N(Cc1ccccc1)[C@H]2c1ccc(/C=C/c2ccccc2)cc1F	-8	-10	5	-1	20	29*
COc1ccc2cc(C(C)=O)c(=O)oc2c1	-4	-152	-9	-57	-10	7
Cc1ccc(C(=O)NCCN2C3=NC[C@H](C)N3C[C@H]2Cc2ccc(O)cc2)cc1Br	-11	-6	4	-3	-8	25*
c1ccc(-c2ccc3sccc3n2)cc1	-5	5	-5	1	-4	27*
